Results published in ChEMBL document CHEMBL1153346, “Structure-activity study of pentamidine analogues as antiprotozoal agents” (J Med Chem, 2009).
Activity calls are given as the source filed them. No cut-off for these calls is given here.

How the values were obtained:
[1] = test system: Trypanosoma brucei rhodesiense; assay: Antitrypanosomal activity against Trypanosoma brucei rhodesiense STIB900 trypomastigotes infected in NMRI mouse assessed as mouse survival at 10 mg/kg, ip administered from day 3 to day 6 postinfection; type: functional; conditions: route intraperitoneal
In short: (§1)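 STIB900 acute mouse model. Dosing was intraperitoneal, daily for four days, in DMSO diluted with water to 10% final DMSO. An infected untreated control group was kept. Tail blood was checked for parasitemia to day 60, and deaths were recorded to give mean survival days. Mice surviving and aparasitemic at day 60 counted as cured.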

L6 = assay: Cytotoxicity against rat L6 cells after 70 hrs by alamar blue assay; type: cell-based; conditions: L6, 70 h
In short: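 L6 rat myoblasts, 4000 per well, in RPMI 1640 with 2 mM L-glutamine, HEPES, NaHCO₃ and 10% FBS. Exposed to serial dilutions (DMSO ≤1%) for 70 h at 37 °C in humidified 5% CO₂. Resazurin then added for 2-3 h; fluorescence read at ex 536/em 588 nm. IC50 from sigmoidal curves; two independent runs in duplicate.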

[2] = test system: Trypanosoma brucei rhodesiense; assay: Antiprotozoal activity against Trypanosoma brucei rhodesiense STIB900 trypomastigotes after 70 hrs by alamar blue assay; type: functional, organism-based
In short: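 Bloodstream forms, 2000 per well, in MEM with Earle's salts plus 0.2 mM 2-mercaptoethanol, 1 mM pyruvate, 0.5 mM hypoxanthine and 15% heat-inactivated horse serum. Exposed to serial dilutions (DMSO ≤1%) for 70 h at 37 °C in 5% CO₂. Resazurin then added for a further 2-6 h. IC50 from sigmoidal curves; two independent runs in duplicate.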

[3] = Selectivity index, ratio of IC50 for rat L6 cells to IC50 for Trypanosoma brucei rhodesiense STIB900 trypomastigotes; type: toxicity, cell-based; conditions: read-out: Ratio IC50
In short: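 Ratio of L6 IC50 to STIB900 IC50. L6 cells: 4000/well in RPMI 1640 with 10% FBS, 70 h at 37 °C. Bloodstream forms: 2000/well in supplemented MEM with 15% horse serum, 70 h at 37 °C. Both read by Alamar blue fluorescence; IC50s from sigmoidal curves, two independent runs in duplicate.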

Plasmodium falciparum = assay: Antiprotozoal activity after 48 hrs against chloroquine-resistant Plasmodium falciparum K1 infected erythrocytes by [3H]hypoxanthine uptake; type: functional, organism-based
In short: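 Erythrocytic stages in infected human red cells (hematocrit 1.25%, parasitemia 0.3%) in supplemented RPMI 1640 with Albumax II. Serial dilutions incubated at 37 °C in 93% N2/4% CO2/3% O2. [3H]-hypoxanthine (0.5 µCi/well) added at 48 h, then 24 h more. Incorporation counted by scintillation. IC50 from sigmoidal curves; two independent runs in duplicate.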

[4] = Selectivity index, ratio of IC50 for rat L6 cells to IC50 for chloroquine-resistant Plasmodium falciparum K1; type: toxicity, cell-based; conditions: read-out: Ratio IC50
In short: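 Ratio of L6 IC50 to K1 IC50. L6 cells: Alamar blue assay after 70 h, 37 °C. K1: [3H]-hypoxanthine incorporation in infected red cells over 48 + 24 h at 37 °C under low O2. IC50s from sigmoidal curves, two independent runs in duplicate.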

Leishmania donovani = assay: Antiprotozoal activity against Leishmania donovani MHOM/SD/62/1S-CL2D axenic amastigotes after 72 hrs; type: functional, organism-based
In short: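 L. donovani axenic amastigotes, adapted from promastigotes and grown in amastigote medium at 37 °C. 6 × 10⁴ parasites per well with 2-fold compound dilutions (DMSO ≤1%), incubated 72 h at 37 °C in humidified 5% CO₂. Growth read by tetrazolium (CellTiter) absorbance at 490 nm. IC50 from a four-parameter dose-response fit. Average of duplicate determinations.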

[5] = Selectivity index, ratio of IC50 for rat L6 cells to IC50 for Leishmania donovani MHOM/SD/62/1S-CL2D axenic amastigotes; type: toxicity, cell-based; conditions: read-out: Ratio IC50
In short: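 Amastigotes: 6 × 10⁴ parasites/well with 2-fold dilutions, 72 h at 37 °C in 5% CO2. Growth read by tetrazolium CellTiter absorbance at 490 nm; IC50 from a four-parameter dose-response fit.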

[6] = test system: Trypanosoma brucei rhodesiense; assay: Antitrypanosomal activity against Trypanosoma brucei rhodesiense STIB900 trypomastigotes infected in NMRI mouse assessed as survival and aparasitemic condition at 10 mg/kg, ip administered from day 3 to day 6 postinfection measured after 60 days postinfection; type: functional, organism-based; set-up: dose 10 mg/kg
In short: (§2)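 STIB900 acute mouse model with 4 mice per group. Compound in DMSO diluted with water to a final 10% DMSO, given intraperitoneally once daily for four days. An infected, untreated control group was included. Tail blood checked for parasitemia until day 60. Mice alive and aparasitemic at day 60 counted as cured; deaths recorded for mean survival time.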

[7] = test system: Trypanosoma brucei rhodesiense; assay: Antitrypanosomal activity against Trypanosoma brucei rhodesiense STIB900 trypomastigotes infected in NMRI mouse assessed as mouse survival at 20 mg/kg, ip administered from day 3 to day 6 postinfection; type: functional; conditions: route intraperitoneal; in short: as §1
[8] = test system: Trypanosoma brucei rhodesiense; assay: Antitrypanosomal activity against Trypanosoma brucei rhodesiense STIB900 trypomastigotes infected in NMRI mouse assessed as mouse survival at 5 mg/kg, ip administered from day 3 to day 6 postinfection; type: functional; conditions: route intraperitoneal; in short: as §1
[9] = test system: Trypanosoma brucei rhodesiense; assay: Antitrypanosomal activity against Trypanosoma brucei rhodesiense STIB900 trypomastigotes infected in NMRI mouse assessed as survival and aparasitemic condition at 5 mg/kg, ip administered from day 3 to day 6 postinfection measured after 60 days postinfection; type: functional, organism-based; set-up: dose 5 mg/kg; in short: as §2
Mus musculus = assay: Toxicity in NMRI mouse infected with Trypanosoma brucei rhodesiense STIB900 trypomastigotes at 20 mg/kg, ip administered from day 3 to day 6 postinfection; type: organism-based; set-up: dose 20 mg/kg, route intraperitoneal; conditions: in vivo
[10] = test system: Trypanosoma brucei rhodesiense; assay: Antitrypanosomal activity against Trypanosoma brucei rhodesiense STIB900 trypomastigotes infected in NMRI mouse assessed as survival and aparasitemic condition at 20 mg/kg, ip administered from day 3 to day 6 postinfection measured after 60 days postinfection; type: functional, organism-based; set-up: dose 20 mg/kg; in short: as §2
[11] = test system: Trypanosoma brucei rhodesiense; assay: Antitrypanosomal activity against Trypanosoma brucei rhodesiense STIB900 trypomastigotes infected in NMRI mouse assessed as mouse survival at 2 mg/kg, ip administered from day 3 to day 6 postinfection; type: functional; conditions: route intraperitoneal
[12] = test system: Trypanosoma brucei rhodesiense; assay: Antitrypanosomal activity against Trypanosoma brucei rhodesiense STIB900 trypomastigotes infected in NMRI mouse assessed as mouse survival at 1 mg/kg, ip administered from day 3 to day 6 postinfection; type: functional; conditions: route intraperitoneal
[13] = test system: Trypanosoma brucei rhodesiense; assay: Antitrypanosomal activity against Trypanosoma brucei rhodesiense STIB900 trypomastigotes infected in NMRI mouse assessed as survival and aparasitemic condition at 8 mg/kg, ip administered from day 3 to day 6 postinfection measured after 60 days postinfection; type: functional, organism-based; set-up: dose 8 mg/kg
[14] = test system: Trypanosoma brucei rhodesiense; assay: Antitrypanosomal activity against Trypanosoma brucei rhodesiense STIB900 trypomastigotes infected in NMRI mouse assessed as survival and aparasitemic condition at 2 mg/kg, ip administered from day 3 to day 6 postinfection measured after 60 days postinfection; type: functional, organism-based; set-up: dose 2 mg/kg
[15] = test system: Trypanosoma brucei rhodesiense; assay: Antitrypanosomal activity against Trypanosoma brucei rhodesiense STIB900 trypomastigotes infected in NMRI mouse assessed as mouse survival at 8 mg/kg, ip administered from day 3 to day 6 postinfection; type: functional; conditions: route intraperitoneal

SMILES	Survival [1] [days]	IC50 (L6) [nM]	IC50 [2] [nM]	selectivity ratio [3]	IC50 (Plasmodium falciparum) [nM]	selectivity ratio [4]	IC50 (Leishmania donovani) [nM]	selectivity ratio [5]	Activity [6]	Survival [7] [days]	Survival [8] [days]	Activity [9]	Activity (Mus musculus)	Activity [10]	Survival [11] [days]	Survival [12] [days]	Activity [13]	Activity [14]	Survival [15] [days]
COc1cc(C2=NCCN2)ccc1OCCCCOc1ccc(C2=NCCN2)cc1OC.Cl.Cl	18.3	> 164000	68	> 2410	20	> 8200	38900	> 4	inactive										
Cl.Cl.N=C(N)c1cccc(OCCCCOc2cccc(C(=N)N)c2)c1	20	16000	56	286	21	762	4460	4	inactive	>43									
COc1cc(C2=NCCN2)ccc1OCCCCCOc1ccc(C2=NCCN2)cc1OC.Cl.Cl	>31.8	> 158000	40	> 3950	19	> 8320	36300	> 4	inactive										
Cl.Cl.Cl.Cl.N=C(N)c1ccc(OCCCCOc2ccc(C(=N)N)cc2Cl)c(Cl)c1	22	10900	42	260	19	574	2130	5	inactive	>41.5									
Cl.Cl.c1cc(C2=NCCN2)ccc1OCCCCOc1ccc(C2=NCCN2)cc1		62700	244	257	31	2020	3060	20		>41.5	7.8	inactive							
COc1cc(C(=N)N)ccc1OCCCCOc1ccc(C(=N)N)cc1OC.Cl.Cl	17.5	> 187000	270	> 693	44	> 4250	38100	> 5	inactive										
Cl.Cl.Cl.Cl.N=C(N)c1ccc(OCCCOc2ccc(C(=N)N)cc2Cl)c(Cl)c1		24800	4	6200	19	1300	1560	16			>60	Active							
CCOC(=O)c1cc(C(=N)NC(C)C)ccc1OCCCCCOc1ccc(C(=N)NC(C)C)cc1C(=O)OCC.Cl.Cl		> 140000	51	> 2740	13	> 10800	55900	2		5.5			Toxic	inactive					
COc1cc(C(=N)N)ccc1OCCCCCOc1ccc(C(=N)N)cc1OC.Cl.Cl		162000	10	16200	21	7710	24000	7			26	inactive							
Nc1nc(N)nc(Nc2ccc([As]3SCC(CO)S3)cc2)n1 (centres undefined) [MELARSOPROL]															>60	>51.5	Active	Active	>60
Cl.Cl.N=C(N)c1ccc(SCCCCCSc2ccc(C(=N)N)cc2)cc1		7800	5	1560	19	411	1270	6			32.3	inactive							
Cl.Cl.c1cc(C2=NCCN2)ccc1OCCCOc1ccc(C2=NCCN2)cc1	22.8	75300	110	685	10	7530	2880	26	inactive	>51									
